Measurements from ChEMBL document CHEMBL3792310, “Amine-free melanin-concentrating hormone receptor 1 antagonists: Novel non-basic 1-(2H-indazole-5-yl)pyridin-2(1H)-one derivatives and mitigation of mutagenicity in Ames test” (Bioorg Med Chem, 2016).

Legend:
[1] = target: Melanin-concentrating hormone receptor 1 (Homo sapiens, UniProt Q99705); assay: Displacement of [125I]-MCH(4 to 19) from human MCHR1 expressed in CHO cell membranes after 1 hr liquid scintillation counting
[2] = target: Melanin-concentrating hormone receptor 1 (Rattus norvegicus, UniProt P97639); assay: Displacement of [125I]-MCH(4 to 19) from rat MCHR1 expressed in CHO cell membranes after 1 hr by liquid scintillation counting
Melanin-concentrating hormone receptor 1 (Rattus norvegicus, UniProt P97639), sequence (P97639 whole entry): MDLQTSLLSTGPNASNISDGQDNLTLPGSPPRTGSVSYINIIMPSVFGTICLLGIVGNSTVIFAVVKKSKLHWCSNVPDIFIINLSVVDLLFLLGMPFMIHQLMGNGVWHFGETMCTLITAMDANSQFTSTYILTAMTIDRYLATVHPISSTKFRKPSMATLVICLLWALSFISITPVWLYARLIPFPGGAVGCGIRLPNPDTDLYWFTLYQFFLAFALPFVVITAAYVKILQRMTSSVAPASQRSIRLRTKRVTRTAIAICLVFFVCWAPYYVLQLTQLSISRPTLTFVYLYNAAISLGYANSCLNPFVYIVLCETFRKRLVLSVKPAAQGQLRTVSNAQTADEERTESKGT

[3] = system: Salmonella typhimurium; assay: Mutagenicity in Salmonella typhimurium TA1537 assessed as increase in number of revertant colony up to 5000 ug/plate by Ames test in absence of S9 fraction; type: toxicity, organism-based; conditions: salmonella enterica subsp. enterica serovar typhimurium
Outline: (§1)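 Ames test in Salmonella typhimurium TA1537, with and without S9 metabolic activation. A positive call is a more than two-fold increase in revertant colonies over vehicle control.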

[4] = system: Salmonella typhimurium; assay: Mutagenicity in Salmonella typhimurium TA1537 at 250 ug by Ames test in presence of S9 fraction; type: toxicity, organism-based, Salmonella enterica subsp. enterica serovar Typhimurium; outline: as §1
[5] = system: Salmonella typhimurium; assay: Mutagenicity in Salmonella typhimurium TA1537 assessed as increase in number of revertant colony at 250 ug/plate by Ames test in absence of S9 fraction; type: toxicity, organism-based; conditions: salmonella enterica subsp. enterica serovar typhimurium; outline: as §1

Melanin-concentrating hormone receptor 1 (Homo sapiens, UniProt Q99705), sequence (Q99705 whole entry): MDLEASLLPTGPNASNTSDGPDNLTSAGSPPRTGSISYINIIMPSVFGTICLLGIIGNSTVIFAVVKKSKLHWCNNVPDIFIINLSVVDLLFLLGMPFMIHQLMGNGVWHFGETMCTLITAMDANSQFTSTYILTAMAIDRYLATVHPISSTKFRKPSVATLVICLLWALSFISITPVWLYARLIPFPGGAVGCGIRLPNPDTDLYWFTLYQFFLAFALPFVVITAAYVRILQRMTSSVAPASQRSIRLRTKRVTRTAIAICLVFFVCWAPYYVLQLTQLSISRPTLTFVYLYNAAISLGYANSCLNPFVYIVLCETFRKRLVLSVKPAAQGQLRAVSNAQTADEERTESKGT

| SMILES | IC50 [1] [nM] | IC50 [2] [nM] | Activity [3] | Activity [4] | fold change (FC) [5] |
| --- | --- | --- | --- | --- | --- |
| Cc1c2cc(-n3ccc(OCc4ccc(F)cc4)cc3=O)ccc2nn1C | 110 | 76 | Non-toxic | – | – |
| Cc1c2cc(-n3ccc(OCc4cc(C(F)(F)F)cs4)cc3=O)ccc2nn1C | 74 | 38 | – | – | – |
| CCCn1nc2ccc(-n3ccc(OCc4ccc(Cl)cc4)cc3=O)cc2c1C | 210 | 130 | – | – | – |

More lines, in order of falling IC50 [1], values ahead:

| IC50 [1] [nM] | IC50 [2] [nM] | SMILES | Activity [3] | Activity [4] | fold change (FC) [5] |
| --- | --- | --- | --- | --- | --- |
| 170 | 90 | Cc1c2cc(-n3ccc(OCc4ccc(C(F)(F)F)s4)cc3=O)ccc2nn1C | – | – | – |
| 150 | – | Cn1c(C2CC2)cc2ccc(-n3ccc(OCc4ccc(Cl)cc4)cc3=O)cc21 | – | – | – |
| 69 | – | Cc1c(C2CC2)nn2ccc(-n3ccc(OCc4ccc(Cl)cc4)cc3=O)cc12 | – | – | – |
| 35 | 36 | Cc1c2cc(-n3ccc(OCc4ccc(Cl)cc4)cc3=O)ccc2nn1C | – | Non-toxic | 2 |
